Measured values published in EPA's CvTdb concentration-time database.

Assays:
Mouse [1] = test: concentration in plasma after dosing; conditions: 3 h; dosed: 2-Hydroxy-4-methoxybenzophenone; 50 mg/kg; iv; Male; B6C3F1
Mouse [2] = test: concentration in plasma after dosing; conditions: 10 min; dosed: 2-Hydroxy-4-methoxybenzophenone; 50 mg/kg; iv; Female; B6C3F1
Mouse [3] = test: concentration in plasma after dosing; conditions: dosed: 2-Hydroxy-4-methoxybenzophenone, 100 mg/kg, oral, Female, B6C3F1
Mouse [4] = test: concentration in plasma after dosing; conditions: 10 min; dosed: 2-Hydroxy-4-methoxybenzophenone; 500 mg/kg; oral; Female; B6C3F1
Mouse [5] = test: concentration in plasma after dosing; conditions: 2 h; dosed: 2-Hydroxy-4-methoxybenzophenone; 500 mg/kg; oral; Male; B6C3F1
Mouse [6] = test: concentration in plasma after dosing; conditions: 0.25 h; dosed: 2-Hydroxy-4-methoxybenzophenone; 50 mg/kg; iv; Male; B6C3F1
Rat [7] = test: concentration in plasma after dosing; conditions: 22 h; dosed: Primidone; 130 mg/kg; oral; Female; F344
Rat [8] = test: concentration in plasma after dosing; conditions: 18 h; dosed: Primidone; 80 mg/kg; oral; Female; F344
Hamster = test: concentration in plasma after dosing; conditions: dosed: 2,4-Dichlorophenoxyacetic acid, 40 mg/kg, oral, Male, Syrian Golden
Method in brief: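 Points were largely digitised from plot screenshots with WebPlotDigitizer or otherwise copied from tables, and they remain in the units each source reported. They come from published in vivo toxicokinetic studies and two structured collections. Sampling and analytical methods follow each source and were often not reported.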

Mouse [9] = test: concentration in plasma after dosing; conditions: dosed: 2,4-Dichlorophenoxyacetic acid, 5.2 mg/kg, oral, Male, B6C3F1
Rat [10] = test: concentration in brain after dosing; conditions: 12 h; dosed: alpha-Thujone; 50 mg/kg; oral; Male; Harlan Sprague Dawley
Rat [11] = test: concentration in brain after dosing; conditions: 5 min; dosed: alpha-Thujone; 25 mg/kg; oral; Male; Harlan Sprague Dawley
Rat [12] = test: concentration in brain after dosing; conditions: 0.5 h; dosed: alpha-Thujone; 25 mg/kg; oral; Male; Harlan Sprague Dawley
Rat [13] = test: concentration in brain after dosing; conditions: 1.5 h; dosed: alpha-Thujone; 50 mg/kg; oral; Female; Harlan Sprague Dawley
Rat [14] = test: concentration in brain after dosing; conditions: 6 h; dosed: alpha-Thujone; 50 mg/kg; oral; Female; Harlan Sprague Dawley
Rat [15] = test: concentration in brain after dosing; conditions: 2 min; dosed: alpha-Thujone; 25 mg/kg; oral; Male; Harlan Sprague Dawley
Rat [16] = test: concentration in brain after dosing; conditions: 5 min; dosed: alpha-Thujone; 50 mg/kg; oral; Female; Harlan Sprague Dawley
Rat [17] = test: concentration in plasma after dosing; conditions: 5 min; dosed: alpha-Thujone; 25 mg/kg; oral; Male; Harlan Sprague Dawley
Rat [18] = test: concentration in liver after dosing; conditions: 1200 h; dosed: Perfluorohexane-1-sulphonic acid – potassium salt; 16 mg/kg; oral; Male; Harlan Sprague Dawley
Rat [19] = test: concentration in liver after dosing; conditions: 12 h; dosed: Perfluorohexane-1-sulphonic acid – potassium salt; 16 mg/kg; oral; Female; Harlan Sprague Dawley
Rat [20] = test: concentration in brain after dosing; conditions: 24 h; dosed: Perfluorohexane-1-sulphonic acid – potassium salt; 16 mg/kg; oral; Female; Harlan Sprague Dawley
Rat [21] = test: concentration in brain after dosing; conditions: 6 h; dosed: Perfluorohexane-1-sulphonic acid – potassium salt; 16 mg/kg; oral; Female; F344
Rat [22] = test: concentration in liver after dosing; conditions: 24 h; dosed: Perfluorohexane-1-sulphonic acid – potassium salt; 16 mg/kg; oral; Female; F344
Rat [23] = test: concentration in plasma after dosing; conditions: dosed: Perfluorohexane-1-sulphonic acid – potassium salt, 4 mg/kg, oral, Male, F344
Rat [24] = test: concentration in plasma after dosing; conditions: dosed: Perfluorohexane-1-sulphonic acid – potassium salt, 4 mg/kg, oral, Male, F344; remark: listed apart in the source
Rat [25] = test: concentration in kidney after dosing; conditions: 12 h; dosed: Perfluorohexane-1-sulphonic acid – potassium salt; 16 mg/kg; oral; Female; F344
Rat [26] = test: concentration in plasma after dosing; conditions: 2 min; dosed: Pyridine; 10 mg/kg; oral; Male; F344
Rat [27] = test: concentration in plasma after dosing; conditions: dosed: Pyridine, 5 mg/kg, oral, Male, F344
Rat [28] = test: concentration in plasma after dosing; conditions: dosed: Methyleugenol, 37 mg/kg, oral, Female, F344/N
Rat [29] = test: concentration in plasma after dosing; conditions: dosed: Methyleugenol, 37 mg/kg, iv, Female, F344
Rat [30] = test: concentration in plasma after dosing; conditions: 1 h; dosed: Methyleugenol; 37 mg/kg; oral; Male; F344/N
Rat [31] = test: concentration in plasma after dosing; conditions: dosed: Methyleugenol, 37 mg/kg, iv, Male, F344

O=C(c1ccccc1)c1ccc(O)cc1O [2,4-Dihydroxybenzophenone]
Conditions | concentration in plasma [ng/mL]
Mouse [1] | 232
Mouse [2] | 2270
Mouse [4] | 4250
Mouse [5] | 318
Mouse [6] | 1970

Mouse [3]
Conditions | concentration in plasma [ng/mL]
0.25 h | 276
2 h | 92.3
2.5 min | 63.7
10 min | 130

CCC1(c2ccccc2)C(=O)NCNC1=O [Primidone]
Conditions | concentration in plasma [ng/mL]
Rat [7] | 1700
Rat [8] | 1600

O=C(O)COc1ccc(Cl)cc1Cl [2,4-Dichlorophenoxyacetic acid]
concentration in plasma [ng/mL]
Conditions | 0.25 h | 0.5 h | 1 h | 1.5 h | 2 h | 3 h | 4 h | 5 min | 6 h | 10 h
Hamster | 70500 | 36800 | 80100 | 14000 | 20500 | – | 2580 | 102000 | – | –
Mouse [9] | 12900 | 21100 | – | – | 18600 | 8140 | 8940 | 18900 | 2910 | 212

CC(C)[C@]12CC(=O)[C@H](C)[C@H]1C2 [alpha-Thujone]
Conditions | concentration in brain [ng/g] | concentration in plasma [ng/mL]
Rat [10] | 107 | –
Rat [11] | 754 | –
Rat [12] | 285 | –
Rat [13] | 1020 | –
Rat [14] | 200 | –
Rat [15] | 11.2 | –
Rat [16] | 996 | –
Rat [17] | – | 247

O=S(=O)([O-])C(F)(F)C(F)(F)C(F)(F)C(F)(F)C(F)(F)C(F)(F)F.[K+] [Perfluorohexane-1-sulphonic acid – potassium salt]
Conditions | concentration in brain [ng/g] | concentration in kidney [ng/g] | concentration in liver [ng/g]
Rat [18] | – | – | 10900
Rat [19] | – | – | 39800
Rat [20] | 743 | – | –
Rat [21] | 1520 | – | –
Rat [22] | – | – | 53400
Rat [25] | – | 37000 | –

concentration in plasma [ng/mL]
Conditions | 1 h | 6 h | 12 h | 192 h | 864 h
Rat [23] | 18800 | – | 32300 | – | 6150
Rat [24] | – | 28700 | – | 19100 | –

c1ccncc1 [Pyridine]
Conditions | concentration in plasma [ng/mL]
Rat [26] | 453

Rat [27]
Conditions | concentration in plasma [ng/mL]
4 h | 2550
5 min | 2490

C=CCc1ccc(OC)c(OC)c1 [Methyleugenol]
concentration in plasma [ng/mL]
Conditions | 0.5 h | 0.75 h | 5 h | 20 min
Rat [28] | – | – | 5.58 | 146
Rat [29] | 1330 | 535 | – | –
Rat [31] | 3440 | 3090 | – | –

Conditions | concentration in plasma [ng/mL]
Rat [30] | 63.4
